Calls of active or inactive are those of the source. The rule behind the calls is not given here.
Tests used:
HepG2 [1] = experiment: Cytotoxicity against human HepG2 cells after 72 hrs by spectrophotometry; format: functional, cell-based; settings: HepG2, 72 h
Outline: (§1)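 Cells grown as monolayers in DMEM with 10% FBS, penicillin and streptomycin at 37 °C, 5% CO₂. Seeded at 5 × 10³ cells/well and exposed for 72 h. Medium changed, then another day of incubation. XTT (1 mg/mL) plus PMS added in serum-free medium for 4 h at 37 °C, read at 492 nm. Percent of control growth = treated/control absorbance × 100 (n = 3). GI50 taken from the linear portion of the curve.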

SK-OV-3 = experiment: Cytotoxicity against human SKOV3 cells after 72 hrs by spectrophotometry; format: functional, cell-based; settings: SK-OV-3, 72 h; outline: as §1
HepG2 [2] = experiment: Cell cycle arrest in human HepG2 cells assessed as accumulation at G2/M phase at 62.5 nM after 24 hrs by flow cytometry; format: functional, cell-based
Outline: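 After treatment, cells were harvested, washed in PBS and resuspended in 1 mL 0.1% sodium citrate containing 0.05 mg propidium iodide and 50 µg RNase for 30 min at room temperature in the dark. DNA content was measured by flow cytometry, with at least three experiments run.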

H22 [3] = experiment: Antitumor activity against mouse H22 cells transfected in nude mouse assessed as tumor growth inhibition at 200 mg/kg, qd after 7 days relative to control; format: functional; settings: H22, 168 h, read-out: TGI
Outline: (§2)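 Female SPF/ICR athymic nude mice, 4–5 weeks old (24 ± 2 g), received H22 cells (1 × 10⁶ per animal) s.c. into the armpit. Dosing started once tumors were detectable by fluorescent macro-imaging and was given once daily for 7 days. Animals were then killed and solid tumors excised and weighed. Inhibition = (mean vehicle tumor weight − mean treated)/mean vehicle × 100%. n = 6 per group at start.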

H22 [4] = experiment: Antitumor activity against mouse H22 cells transfected in nude mouse assessed as tumor growth inhibition at 50 mg/kg, qd after 7 days relative to control; format: functional; settings: H22, 168 h, read-out: TGI; outline: as §2
H22 [5] = experiment: Antitumor activity against mouse H22 cells transfected in nude mouse assessed as tumor growth inhibition at 10 mg/kg, qd after 7 days relative to control; format: functional; settings: H22, 168 h, read-out: TGI; outline: as §2

Row | Compound | IC50 (HepG2 [1]) [nM] | IC50 (SK-OV-3) [nM] | Activity (HepG2 [2]) | inhibition in vivo at 200 mg/kg (H22 [3]) [%] | inhibition in vivo at 50 mg/kg (H22 [4]) [%] | inhibition in vivo at 10 mg/kg (H22 [5]) [%]
1 | COc1ccc(-n2c(-c3cc(OC)c(OC)c(OC)c3)cccc2=O)cc1O | 1220 | 1220 | – | – | – | –
2 | COc1ccc(-c2cccc(=O)n2-c2cc(OC)c(OC)c(OC)c2)cc1C | 129 | 583 | – | – | – | –
3 | COc1ccc(-c2cccc(=O)n2-c2cc(OC)c(OC)c(OC)c2)cc1 | < 10 | < 10 | inactive | 54 | 41 | –
4 | COc1cc(-c2cccc(=O)n2-c2ccc(F)cc2)cc(OC)c1OC | > 100000 | 9740 | – | – | – | –
5 | COc1cc(-n2c(-c3ccc(OC(F)(F)F)cc3)cccc2=O)cc(OC)c1OC | 1960 | 461 | – | – | – | –
6 | CC(=O)O[C@H]1C(=O)[C@@]2(C)[C@H]([C@H](OC(=O)c3ccccc3)[C@]3(O)C[C@H](OC(=O)[C@H](O)[C@@H](NC(=O)c4ccccc4)c4ccccc4)C(C)=C1C3(C)C)[C@]1(OC(C)=O)CO[C@@H]1C[C@@H]2O [PACLITAXEL] | 6 | 12 | – | – | – | 47
7 | COc1ccc(-c2cccc(=O)n2-c2cc(OC)c(OC)c(OC)c2)cc1O | < 10 | < 10 | inactive | 40 | 27 | –
8 | COc1cc(-n2c(-c3ccc4c(c3)OCO4)cccc2=O)cc(OC)c1OC | < 10 | 64 | inactive | 27 | 17 | –
9 | COc1ccc(-n2c(-c3cc(OC)c(OC)c(OC)c3)cccc2=O)cc1OC | 4870 | 14300 | – | – | – | –
10 | COc1cc(-c2cccc(=O)n2-c2ccc([N+](=O)[O-])cc2)cc(OC)c1OC | 941 | 311 | – | – | – | –
11 | COc1ccc(-c2cccc(=O)n2-c2cc(OC)c(OC)c(OC)c2)cc1OCc1ccccc1 | 269 | 2310 | – | – | – | –
12 | COc1cc(-n2c(-c3ccncc3)cccc2=O)cc(OC)c1OC | 1780 | 1780 | – | – | – | –
13 | COc1cc(-n2c(-c3cccc4cc[nH]c34)cccc2=O)cc(OC)c1OC | 2400 | 138 | – | – | – | –
14 | COc1ccc(-c2cccc(=O)n2-c2cc(OC)c(OC)c(OC)c2)cc1OC | 513 | 545 | – | – | – | –
15 | COc1cc(-c2cccc(=O)n2-c2ccncc2)cc(OC)c1OC | 2520 | 3020 | – | – | – | –
16 | COc1cc(-n2c(-c3ccc([N+](=O)[O-])cc3)cccc2=O)cc(OC)c1OC | < 10 | 201 | inactive | 61 | 31 | –
17 | COc1cc(-n2c(-c3cccc(O)c3)cccc2=O)cc(OC)c1OC | 34 | 1460 | – | – | – | –
18 | COc1cc(-c2cccc(=O)n2-c2ccc(C(F)(F)F)cc2)cc(OC)c1OC | 10200 | 1920 | – | – | – | –
19 | COc1cc(-c2cccc(=O)n2-c2cccc(F)c2)cc(OC)c1OC | 73 | 340 | – | – | – | –
20 | COc1cc(-c2cccc(=O)n2-c2cc(OC)c(OC)c(OC)c2)cc(OC)c1OC | 5460 | 844 | – | – | – | –
21 | COc1ccc(-n2c(-c3cc(OC)c(OC)c(OC)c3)cccc2=O)cc1 | 5740 | 1540 | – | – | – | –
22 | COc1ccc(-n2c(-c3cc(OC)c(OC)c(OC)c3)cccc2=O)cc1OCc1ccccc1 | 3040 | 25500 | – | – | – | –
23 | COc1cc(-c2cccc(=O)n2-c2ccc3c(c2)OCO3)cc(OC)c1OC | 5410 | 14000 | – | – | – | –
24 | COc1cc(-n2c(-c3cccc(F)c3)cccc2=O)cc(OC)c1OC | 159 | 472 | – | – | – | –

From ChEMBL document CHEMBL2429774, “Synthesis and biological evaluation of novel 1,6-diaryl pyridin-2(1H)-one analogs” (Eur J Med Chem, 2013)
